What was measured:
[1] = Cytotoxicity against human THP1 cells; format: cell-based; details: THP-1 cells
Summary of the method: (§1)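 Vero monolayers or THP-1 cells (made adherent with 10 ng/mL PMA), in RPMI 1640 with 10% hiFCS, were exposed to compound (0.3–300 µg/mL) for 72 h at 37 °C, 5% CO2. Viability was measured by MTT, with formazan dissolved in DMSO and read at 580 nm. % cytotoxicity was calculated against untreated cells; CC50 came from sigmoidal regression, given as mean ± SD.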

Trypanosoma cruzi [2] = assay: Antiparasitic activity against amastigote stage of Trypanosoma cruzi infected in Vero cells assessed as parasite growth inhibition after 24 hrs by hemocytometery; format: functional, organism-based; details: Trypanosoma cruzi, Vero, 24 h; read-out: IC50
Summary of the method: (§2)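 Host cells were Vero for T. cruzi (infected with tissue-derived trypomastigotes) and THP-1 (PMA-transformed, 10 ng/mL) for L. (L.) infantum (infected with late-phase promastigotes), at 1:10 cell:parasite for 24 h. Serial dilutions were given as two doses, the second on day 3 with a medium change. Read-out was % infected cells on methanol-fixed, Giemsa-stained slides (300 cells). IC50 came from sigmoidal regression; experiments in duplicate, concentrations in triplicate.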

[3] = Selectivity index, ratio of CC50 for human THP1 cells to IC50 for promastigote stage of Leishmania infantum; format: functional, THP-1
Summary of the method: (§3)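 Selectivity index was calculated as CC50 in Vero (T. cruzi) or THP-1 (L. infantum) cells divided by parasite IC50. Both values came from 72 h mammalian-cell MTT assays and the parasite assays; SI ≥ 3 was defined as parasite-selective.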

[4] = Selectivity index, ratio of CC50 for African green monkey Vero cells to IC50 for epimastigote stage of Trypanosoma cruzi; format: functional; summary of the method: as §3
Leishmania infantum [5] = assay: Antiparasitic activity against promastigote stage of Leishmania infantum assessed as parasite growth inhibition after 72 hrs by hemocytometery
[6] = Cytotoxicity against African green monkey Vero cells; format: cell-based; details: chlorocebus sabaeus; summary of the method: as §1
Trypanosoma cruzi [7] = assay: Antiparasitic activity against epimastigote stage of Trypanosoma cruzi infected in Vero cells assessed as parasite growth inhibition […] by hemocytometery; format: functional, organism-based
Summary of the method: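 Exponential-phase T. cruzi Sylvio X10 epimastigotes (LIT medium with hiFCS) or L. (L.) infantum MHOM/BR/74/PP75 promastigotes (RPMI 1640, hemin, HEPES, 10% hiFCS) were exposed to threefold serial dilutions (0.3–300 µg/mL) for 72 h at 28 °C. Viable parasites were counted by hemocytometer with 0.25% eosin yellow. IC50 came from sigmoidal regression, given as mean ± SD.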

Leishmania infantum [8] = assay: Antiparasitic activity against amastigote stage of Leishmania infantum infected in THP1 cells assessed as parasite growth inhibition after 24 hrs by hemocytometery; format: functional, organism-based, THP-1; details: Leishmania infantum, THP-1, 24 h; read-out: IC50; summary of the method: as §2
[9] = Selectivity index, ratio of CC50 for African green monkey Vero cells to IC50 for amastigote stage of Trypanosoma cruzi; format: functional; summary of the method: as §3

Row | SMILES | IC50 (Trypanosoma cruzi [2]) [µM] | IC50 (Trypanosoma cruzi [7]) [µM] | CC50 [1] [µM] | Selectivity Index [3] | Selectivity Index [4] | IC50 (Leishmania infantum [5]) [µM] | CC50 [6] [µM] | IC50 (Leishmania infantum [8]) [µM] | Selectivity Index [9]
1 | Cn1cccc1[C@@H]1C[C@H]2Cc3cc(F)ccc3N1O2 (mixture of isomers) | > 387 | 414 | 2180 | 6.9 | 1.3 | 316 | 533 | > 387 | 
2 | Cc1ccc([C@@H]2C[C@H]3Cc4ccccc4N2O3)s1 (racemic) | 91.5 | 147 | 497 | 9.6 | 6 | 52 | 878 | > 389 | 9.6
3 | FC(F)(F)Oc1ccc2c(c1)C[C@@H]1C[C@@H](c3cccs3)N2O1 (racemic) | 73.9 | 143 | > 306 | >1.2 | >2.1 | 256 | > 306 | > 306 | >4.1
4 | c1coc([C@@H]2C[C@H]3Cc4ccccc4N2O3)c1 (racemic) | > 440 | 229 | 663 | 14.7 | 6.8 | 45.3 | 1560 | > 440 | 
5 | Cc1ccc([C@@H]2C[C@H]3Cc4cc(F)ccc4N2O3)o1 (racemic) | > 386 | 192 | 338 | 3.3 | 5.6 | 102 | 1080 | > 128 | 
6 | O=[N+]([O-])c1ccc([C@@H]2C[C@H]3Cc4cc(OC(F)(F)F)ccc4N2O3)o1 (racemic) | > 281 | > 843 | 404 | 6.1 |  | 66.6 | 214 | > 281 | 
7 | Fc1ccc2c(c1)C[C@@H]1C[C@@H](c3ccoc3)N2O1 (racemic) | > 408 | 151 | > 1220 | 11.9 | >8.1 | 103 | > 1220 | > 408 | 
8 | FC(F)(F)Oc1ccc2c(c1)C[C@@H]1C[C@@H](c3ccoc3)N2O1 (racemic) | > 107 | 192 | > 1930 | >76.6 | 0.9 | 25.2 | 180 | > 322 | 
9 | Cc1ccsc1[C@@H]1C[C@H](O)Cc2ccccc2N1 (relative stereo) | > 128 | 143 | 579 | 3.7 | 4.3 | 156 | 616 | > 128 | 
10 | O[C@@H]1Cc2cc(F)ccc2N[C@H](c2cccs2)C1 (relative stereo) | > 380 | 764 | 190 | 1.6 | 0.3 | 120 | 218 | > 380 | 
11 | O[C@@H]1Cc2cc(OC(F)(F)F)ccc2N[C@H](c2ccoc2)C1 (relative stereo) | > 106 | 602 | 460 | 10.7 | 0.2 | 43.1 | 95.4 | > 106 | 

Now those with a lower IC50 (Trypanosoma cruzi [7]), led by results:

Row | IC50 (Trypanosoma cruzi [2]) [µM] | IC50 (Trypanosoma cruzi [7]) [µM] | SMILES | CC50 [1] [µM] | Selectivity Index [3] | Selectivity Index [4] | IC50 (Leishmania infantum [5]) [µM] | CC50 [6] [µM] | IC50 (Leishmania infantum [8]) [µM] | Selectivity Index [9]
12 | > 119 | 95.1 | O[C@@H]1Cc2cc(Cl)ccc2N[C@H](c2cccs2)C1 (relative stereo) | 115 | 2.3 | 1.7 | 49.5 | 164 | > 119 | 
13 | 137 | 62.2 | Brc1ccc([C@@H]2C[C@H]3Cc4ccccc4N2O3)s1 (racemic) | 1250 | 34.7 | 28.9 | 36.1 | 1800 | > 312 | 13.2
14 |  | 53.1 | Clc1ccc2c(c1)C[C@@H]1C[C@@H](c3ccco3)N2O1 (racemic) | > 1150 | >24.3 | 6.7 | 47.3 | 353 | > 128 | 
15 | > 122 | 53 | O=[N+]([O-])c1ccc([C@@H]2C[C@H]3Cc4ccccc4N2O3)o1 (racemic) | 234 | 2.2 | 1 | 107 | 51.4 | > 368 | 
16 | 70.1 | 47.7 | Fc1ccc2c(c1)C[C@@H]1C[C@@H](c3ccco3)N2O1 (racemic) | > 1220 | >14.7 | >8.6 | 83.2 | > 408 | > 136 | >5.8
17 | 202 | 47.2 | Cc1ccsc1[C@@H]1C[C@H]2Cc3cc(OC(F)(F)F)ccc3N1O2 (racemic) | > 1760 | >153.9 | 1.3 | 11.4 | 61.7 | > 293 | 0.3
18 | 312 | 46.2 | Cc1ccc([C@@H]2C[C@H]3Cc4cc(Cl)ccc4N2O3)o1 (racemic) | 374 | 19.6 | 25.1 | 19.1 | 1160 | > 130 | 3.7
19 | > 293 | 43.9 | Cc1ccc([C@@H]2C[C@H]3Cc4cc(OC(F)(F)F)ccc4N2O3)s1 (racemic) | 282 | 26.8 | 3.9 | 10.5 | 170 | > 293 | 
20 | 54.6 | 34.7 | Fc1ccc2c(c1)C[C@@H]1C[C@@H](c3ccc(Br)s3)N2O1 (racemic) | > 295 | >40.6 | >8.5 | 7.3 | > 295 | > 295 | >5.4
21 | > 364 | 30.9 | Cc1ccc([C@@H]2C[C@H]3Cc4cc(F)ccc4N2O3)s1 (racemic) | 234 | 2.5 | 30.6 | 92 | 944 | > 121 | 
22 | 284 | 29.7 | O=[N+]([O-])c1ccc([C@@H]2C[C@H]3Cc4cc(F)ccc4N2O3)o1 (racemic) | 539 | 50.4 | 14.2 | 10.7 | 422 | > 115 | 1.5
23 | > 120 | 25.4 | Clc1ccc2c(c1)C[C@@H]1C[C@@H](c3cccs3)N2O1 (racemic) | > 361 | >17.5 | >14.2 | 20.7 | > 361 | > 120 | 
24 | 101 | 24.8 | Cc1ccc([C@@H]2C[C@H]3Cc4cc(Cl)ccc4N2O3)s1 (racemic) | > 2060 | >63.8 | 46.1 | 32.3 | 1140 | > 344 | 11.3
25 | > 114 | 14.6 | Cc1ccc([C@@H]2C[C@H](O)Cc3cc(Cl)ccc3N2)s1 (relative stereo) | > 2050 | >31.8 | 10.5 | 64.4 | 154 | > 341 | 
26 | 99 | 11.7 | Cc1ccsc1[C@@H]1C[C@H]2Cc3cc(Cl)ccc3N1O2 (racemic) | 250 | 7.7 | 15.6 | 32.3 | 183 | > 344 | 1.9
27 | 1.6 | 4 | CC1CS(=O)(=O)CCN1/N=C/c1ccc([N+](=O)[O-])o1 (stereo unspecified) [NIFURTIMOX] |  |  | 17 |  | 67.5 |  | 43

Source: ChEMBL document CHEMBL3352355, “Synthesis of novel polysubstituted (2SR,4RS)-2-heteroaryltetrahydro-1,4-epoxy-1-benzazepines and cis-2-heteroaryl-4-hydroxytetrahydro-1H-1-benzazepines as antiparasitic agents” (Eur J Med Chem, 2014)
